Test results taken from ChEMBL document CHEMBL4428057, “Discovery, Synthesis, and Evaluation of 2,4-Diaminoquinazolines as a Novel Class of Pancreatic β-Cell-Protective Agents against Endoplasmic Reticulum (ER) Stress” (J Med Chem, 2016).
The source made the active and inactive calls. The calls are words filed in the database; no cut-off is given here.

What was measured:
[1] = molecular target: T1, Eukaryotic translation initiation factor 2-alpha kinase 3 (Rattus norvegicus) (UniProt Q9Z1Z1); assay: Inhibition of PERK pathway in rat INS-1 cells assessed as reduction in tunicamycin induced ATF4 protein levels at 20 uM after 2 to 24 hrs by Western blot analysis; type: cell-based
T1 sequence (whole entry): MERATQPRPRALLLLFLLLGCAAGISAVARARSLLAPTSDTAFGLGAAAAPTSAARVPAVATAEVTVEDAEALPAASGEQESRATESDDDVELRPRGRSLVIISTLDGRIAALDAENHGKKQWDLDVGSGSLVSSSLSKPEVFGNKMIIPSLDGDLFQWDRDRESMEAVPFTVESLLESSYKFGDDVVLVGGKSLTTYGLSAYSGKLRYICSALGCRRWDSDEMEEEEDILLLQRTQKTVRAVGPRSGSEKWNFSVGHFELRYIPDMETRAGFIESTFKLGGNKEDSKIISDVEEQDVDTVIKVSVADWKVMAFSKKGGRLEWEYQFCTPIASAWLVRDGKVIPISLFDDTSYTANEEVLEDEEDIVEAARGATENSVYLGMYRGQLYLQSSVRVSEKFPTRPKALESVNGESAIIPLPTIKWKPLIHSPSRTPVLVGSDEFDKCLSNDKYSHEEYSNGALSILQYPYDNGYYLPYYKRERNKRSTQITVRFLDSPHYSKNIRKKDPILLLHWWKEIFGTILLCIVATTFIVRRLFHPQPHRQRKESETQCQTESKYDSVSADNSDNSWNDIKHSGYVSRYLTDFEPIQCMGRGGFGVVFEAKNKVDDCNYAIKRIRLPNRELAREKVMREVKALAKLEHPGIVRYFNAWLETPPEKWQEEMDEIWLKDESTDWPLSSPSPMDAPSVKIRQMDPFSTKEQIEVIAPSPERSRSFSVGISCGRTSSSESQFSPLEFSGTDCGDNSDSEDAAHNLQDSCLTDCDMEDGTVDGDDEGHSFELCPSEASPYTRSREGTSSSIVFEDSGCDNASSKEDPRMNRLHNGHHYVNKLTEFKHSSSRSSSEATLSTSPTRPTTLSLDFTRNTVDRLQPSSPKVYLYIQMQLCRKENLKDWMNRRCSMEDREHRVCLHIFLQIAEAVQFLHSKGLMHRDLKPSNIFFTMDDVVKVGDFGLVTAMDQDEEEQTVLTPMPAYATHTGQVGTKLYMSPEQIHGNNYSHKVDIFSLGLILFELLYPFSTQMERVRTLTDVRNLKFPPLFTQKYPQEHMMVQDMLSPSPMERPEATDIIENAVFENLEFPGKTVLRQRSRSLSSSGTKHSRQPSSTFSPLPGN
In short: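 Western blots of INS-1 cells (8×10^5/60-mm dish) treated with Tm 0.1 µg/mL ± compound 20 µM or DMSO for the indicated times. Lysates with EDTA and phosphatase inhibitors; 20 µg protein on 7% SDS-PAGE, PVDF. Primary antibodies at 1:1000 against ATF4, CHOP, cleaved caspase 3 or PARP; α-tubulin loading control; HRP secondaries. Representative of 3 experiments.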

Beta-TC6 = assay: Protection against tunicamycin induced endoplasmic reticulum stress in mouse BetaTC6 cells assessed as increase in cell viability after 72 hrs by MTT assay; type: functional, cell-based
In short: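 βTC6 cells (DMEM, 15% FBS) seeded at 3×10^3/well in 384-well plates with Tm 0.25 µg/mL ± compound or DMSO for 72 h. Viability by CellTiter-Glo (ATP luminescence) or MTT: 3 h with reagent at 37 °C, then 4 h with crystal-dissolving solution, absorbance at 570 nm. 3 replicate wells, 3 experiments.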

[2] = molecular target: T2, Cyclic AMP-dependent transcription factor ATF-6 alpha (Rattus norvegicus) (UniProt G3V909); assay: Inhibition of ATF6 in rat INS-1 cells assessed as suppression of tunicamycin induced Bip mRNA levels at 20 uM after 4 to 24 hrs by qRT-PCR method; type: cell-based
T2 sequence (whole entry): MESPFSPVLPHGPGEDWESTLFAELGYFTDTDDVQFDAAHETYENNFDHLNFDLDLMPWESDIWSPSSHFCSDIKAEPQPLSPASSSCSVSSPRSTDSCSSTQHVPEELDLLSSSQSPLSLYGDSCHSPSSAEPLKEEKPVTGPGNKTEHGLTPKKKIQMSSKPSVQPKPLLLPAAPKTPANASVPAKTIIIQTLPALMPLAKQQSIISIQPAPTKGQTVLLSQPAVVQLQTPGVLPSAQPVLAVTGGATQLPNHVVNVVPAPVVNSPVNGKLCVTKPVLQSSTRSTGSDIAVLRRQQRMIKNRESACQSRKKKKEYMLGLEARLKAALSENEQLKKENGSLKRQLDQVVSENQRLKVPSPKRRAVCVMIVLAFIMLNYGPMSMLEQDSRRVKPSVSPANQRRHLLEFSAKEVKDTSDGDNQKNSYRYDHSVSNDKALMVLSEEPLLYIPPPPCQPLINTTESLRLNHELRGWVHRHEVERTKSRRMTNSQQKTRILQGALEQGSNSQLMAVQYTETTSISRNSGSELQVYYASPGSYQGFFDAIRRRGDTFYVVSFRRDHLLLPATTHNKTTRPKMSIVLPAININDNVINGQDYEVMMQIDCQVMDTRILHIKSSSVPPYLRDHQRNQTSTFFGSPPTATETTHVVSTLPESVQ
In short: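 INS-1 cells seeded at 4×10^5/well in 6-well plates, given Tm 0.1 µg/mL ± compound 20 µM or DMSO for the indicated times. Bip or GRP94 mRNA measured by qRT-PCR, expressed as fold-increase over untreated control. Means of 3 replicate wells, representative of 3 independent experiments.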

- inhibition [1]: Active
- inhibition [2]: Active
SMILES: COc1ccc(CNc2nc(N3CCCCC3CO)nc3ccccc23)cc1 (racemic)
- Activity (Beta-TC6): Dose-dependent effect
